The source of these data is paper PMC5819594 (Nano letters, 2017).

Entries after “also recorded” stand apart in the source; their conditions may differ. No end group written: not given here.

A word on the Kd: it is the constant that tells how readily two partners part at equilibrium. A low value points to higher affinity.

The target of series [1] is T1, p32 (Homo sapiens, UniProt Q07021).
T1 sequence (Q07021 74-282): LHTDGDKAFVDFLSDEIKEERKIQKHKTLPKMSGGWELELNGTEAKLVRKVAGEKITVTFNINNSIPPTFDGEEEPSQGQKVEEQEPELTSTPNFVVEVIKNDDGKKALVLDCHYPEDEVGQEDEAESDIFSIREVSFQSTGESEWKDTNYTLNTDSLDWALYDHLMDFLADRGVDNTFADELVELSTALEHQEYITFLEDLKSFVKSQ
Put plainly: fluorescence anisotropy. In kind it is binding. A general note: Fluorescence polarisation rises when a labelled molecule tumbles more slowly, as on binding a larger partner.

The next series has as its system tumors. The following applies: cited from earlier work.
Series [2] has as its system tumor blood vessels (CD31). Put plainly: CD31 blood vessel count in treated tumors. In kind it is in vivo. The note with it: n = 3 mice per group; for average blood vessel count: CD31, 10 random fields at 20×. The gist of the method:
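Residual MCF10CA1a orthotopic tumors came from nude mice given peptide-coated NWs i.v. every other day for 3 weeks (7.5mg iron/kg), with a PBS control. Sections were stained with anti-CD31 and imaged by confocal microscopy. Vessels per field were counted, and groups were compared by one-way ANOVA with Tukey's post hoc test.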

Another series concerns glioblastomas. The note with it: mice, cited from earlier work.
Series [3] has as its system MCF10CA1a tumors. The note with it: cited from earlier work.
In series [4] the test system is MCF10CA1a orthotopic tumor xenografts. Put plainly: anti-tumor efficacy, MCF10CA1a breast cancer model. In kind it is in vivo, human tumor cells in BALB/c nude mice. The following applies: for reduction of tumor volume versus PBS: i.v. every other day for 3 weeks, 7.5 mg of iron/kg, at three weeks.
In series [5] the test system is tumor vessels of treated MCF10CA1a tumors. Put plainly: NW homing to residual treated tumors. The format is in vivo, mice. The following applies: for NW-positive tumor vessels: treated tumors after three weeks, five hours after last injection, n = 3/group. The gist of the method: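 MCF10CA1a tumor mice were treated for three weeks with FAM-labeled peptide-NWs. Five hours after the last injection, mice were perfused through the heart with PBS and tissues collected. Tumor sections were stained with anti-CD31 and DAPI and examined by confocal microscopy. Percentage of NW-positive vessels was scored in 10 random areas per section, n = 3/group, mean ±SD.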

Series [6] deals with MCF10CA1a tumors. Put plainly: tumor homing of homing peptide-D[KLAKLAK]2-NWs, MCF10CA1a. In kind it is in vivo, human tumor cells in BALB/c nude mice. The following applies: for tumor homing and penetration of chimeric peptide-NWs: confocal microscopy.
A further series concerns tumor macrophages. The note with it: LyP-1 alone, without drug, tumor macrophages in particular; cited from earlier work.
The target in series [7] is T1, p32. The note with it: LyP-1 linearized; no reference given; cited from earlier work.
Series [8] deals with tumor-associated macrophages/myeloid cells. The following applies: ref Laakkonen et al., 2004; Fogal et al., 2008; cited from earlier work.
Another series relates to MMTV-PyMT tumors. Put plainly: tumor homing in MMTV-PyMT model. The format is in vivo, mouse. The following applies: MMTV-PyMT transgenic breast cancer mice.
For series [9], the system named is MCF10CA1a cultured tumor cells. As to the kind of experiment: cell death and caspase-3 activation in cultured tumor cells. The following applies: Figure S8. The format is cell-based, human.
The subject of series [10] is 4T1 mouse breast cancer tumors. Put plainly: tumor homing in 4T1 model. The format is in vivo. The following applies: 4T1 breast tumor model. The essentials:
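4T1 cells were maintained in DMEM with 10% FBS and 1% Glutamine-Pen-Strep at 37°C/5% CO2. 1 × 10^6 cells were implanted subcutaneously in the flanks of 4-week-old BALB/c mice. Peptide-coated NWs were assessed for homing to tumor vasculature and extravascular tumor tissue.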

Series [11] has as its system MCF10CA1a tumors. As to the kind of experiment: histology. The format is in vivo, human tumor cells in BALB/c nude mice. The following applies: end of 3-week treatment, H&E. The essentials: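 Orthotopic MCF10CA1a xenografts in BALB/c nude mice were treated i.v. with peptide-coated NWs every other day for 3 weeks at 7.5mg iron/kg. At the end of treatment, residual tumors were sectioned and stained with hematoxylin and eosin.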

Series [12] deals with MCF10CA1a tumors. Put plainly: TUNEL staining of treated tumors. In kind it is in vivo, human tumor cells in BALB/c nude mice. The following applies: treated tumors after three weeks.
For series [13] the following is noted: mouse, in vivo.
In the next series the test system is NRP-1. Put plainly: peptide binding to NRP-1 before and after uPA treatment. The following applies: control peptide with active CendR motif, with and without uPA.
Another series concerns the target T2, LinTT1 (also: FAM-labeled).
T2 chain: AKRGARSTA
As to the kind of experiment: fluorescence anisotropy.

With AKRGARSTA [LinTT1], binding at p32 [1] was put at a Kd of 8.7 µM.

Take CGKRK: in the series on tumors (CGKRK (no reference at the statement)), the “tumor homing and penetration of free peptide” value was “does not extravasate and penetrate beyond tumor vessels”.

Take “CGKRK-D[KLAKLAK]2 [CGKRK-D[KLAKLAK]2-NWs, reference compound]”: in series [2], the “average blood vessel count” value is recorded as “almost similar to LinTT1NW”. The lifespan in glioblastoma result in the series on glioblastomas (more aggressive glioblastoma model) was “a substantial prolongation of the lifespan of the mice”. In addition, in the series with glioblastomas (one glioblastoma model), the “tumor growth in glioblastoma” value is “the growth of tumors was essentially completely suppressed”. Moreover, the “tumor homing of CGKRK-D[KLAKLAK]2-NWs (as shown previously)” value with MCF10CA1a tumors [3] is reported as “accumulated in tumor blood vessels, without penetrating into extravascular tumor tissue”. In addition, the “reduction of tumor volume versus PBS” value in series [4] is listed as “about 50%”. The NW-positive tumor vessels in [5] is 20%.

As for “CGKRKRA-D[KLAKLAK]2 [CGKRKRA-D[KLAKLAK]2-NWs]”, the “tumor homing and penetration of chimeric peptide-NWs” value with MCF10CA1a tumors [6] is given as “primarily localized with tumor blood vessels similar to LyP1”.

For CGNKRTRGC [LyP-1], the “apoptosis in cells that take up the peptide” value in the series with tumor macrophages was “causes apoptosis in the cells that take up the peptide most avidly, tumor macrophages in particular”. The p32-binding activity entry on p32 [7] is given as “no detectable p32-binding activity”. Besides, in series [8], the “overlap with tumor-associated macrophages/myeloid cells” value is “substantial overlap with tumor-associated macrophages/myeloid cells in tumor tissue”. For the same molecule, the “tumor homing and penetration of LyP-1” value with tumors is “capable of penetrating into tumors and accumulates in the extravascular tumor tissue”.

As for “CGRKR(NH2)-D[KLAKLAK]2 [CGRKR(NH2)-D[KLAKLAK]2-NWs]”, the “tumor homing and penetration of chimeric peptide-NWs” value in the series on MCF10CA1a tumors [6] is “primarily localized with tumor blood vessels similar to LyP1”.

Turning to “LinTT1-D[KLAKLAK]2 [LinTT1-D[KLAKLAK]2-NWs]”, the “average blood vessel count” value in [2] was “marked reduction of blood vessels”. Moreover, in [2] (CD31, after treatment), the “reduction of blood vessels versus PBS control” value is on record as “more than 6 fold”. Besides, in the series on MMTV-PyMT tumors, the “tumor homing, MMTV-PyMT” value was “efficiently homed to the vasculature of the 4T1 and MMTV-PyMT tumors, accumulating also in extravascular tumor tissue”. Further, the “cell death and caspase-3 activation” value in series [9] is “cell death accompanied by activation of caspase-3”. Further, the “tumor homing, 4T1” value in series [10] is “efficiently homed to the vasculature of the 4T1 and MMTV-PyMT tumors, accumulating also in extravascular tumor tissue”. Besides, the “necrosis and apoptotic nuclei in residual tumors” value in the series on MCF10CA1a tumors [11] was “extensive necrosis and a thin rim of tumor tissue around the necrotic core that contained many apparently apoptotic nuclei”. For the same molecule, in the series on MCF10CA1a tumors [12], the “apoptosis by TUNEL staining” value was “apoptosis in the LinTT1D[KLAKLAK]2-NW tumor rims, where it co-localized with the NWs”. Moreover, the “tumor homing and penetration of chimeric peptide-NWs” value in the series with MCF10CA1a tumors [6] was “highly effective in extravasating and penetrating tumor parenchyma; also recorded: superior to other chimeric peptide-NWs; also recorded: partially co-localize with tumor blood vessels (CD31), but most of the NWs are outside the blood vessels in the extravascular tumor tissue”. Moreover, in the series with MCF10CA1a tumors [6] (quantified NW fluorescence), the “tumor accumulation relative to CGKRK-D[KLAKLAK]2-NWs” value is “over 7 fold”. The “anti-tumor activity” value in series [4] (3 weeks, 7.5 mg of iron/kg i.v. every other day) was “essentially no tumor growth; also recorded: more effective than the previous NPs”. For the same molecule, the “reduction of tumor volume versus PBS” value in series [4] is “about 90%”. The “mice in which tumor seemed to have disappeared” value in series [4] (one of two experiments, 3 weeks) is reported as “four out of 6 mice”. Besides, the tumors regressed in series [4] (proportion of tumors, LinTT1D(KLAKLAK)2-NW group) is given as 10/14. In addition, the NW-positive tumor vessels entry in [5] was “Approximately 68%”. The “accumulation in treated tumors” value in series [5] (tumors treated with LinTT1D(KLAKLAK)2-NWs for 3 weeks) is “no apparent decline in accumulation”. Moreover, the toxicity result in series [13] is recorded as “no significant toxicity”.

With RPARPAR, the “binding to NRP-1 regardless of uPA” value in the series on NRP-1 is “bound only to NRP-1 regardless of uPA treatment”.

B1: p32 (gC1qR/HABP) (protein)
chain: T1 sequence (Q07021 74-282)
B1 came in with a dissociation constant Kd with LinTT1 of 8.7 µM.
